In ChEMBL document CHEMBL1142419, “Antimycobacterial activities of novel 2-(sub)-3-fluoro/nitro-5,12-dihydro-5-oxobenzothiazolo[3,2-a]quinoline-6-carboxylic acid” (Bioorg Med Chem, 2008):
In brackets after ≈: the same amount, converted by molar mass.

Tested on: Mycobacterium tuberculosis
Assay: Antimycobacterial activity against multidrug-resistant Mycobacterium tuberculosis by agar dilution method
Assay type: functional
Outline: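 MIC by agar dilution on Middlebrook 7H11 agar supplemented with OADC, following an NCCLS-like procedure, run in duplicate. The MDR-TB clinical isolate was resistant to isoniazid, rifampicin, ethambutol and ofloxacin.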

Compound	MIC
O=C(O)c1c(=O)c2cc([N+](=O)[O-])c(N3CCC4(CC3)OCCO4)cc2n2c1sc1ccccc12	0.39 µM (≈ 0.188 µg/mL)
NNC(=O)c1ccncc1 [ISONIAZID]	45.6 µM (≈ 6.25 µg/mL)
CCN(CC)C(=O)C1CCCN(c2cc3c(cc2F)c(=O)c(C(=O)O)c2sc4ccccc4n23)C1 (centres undefined)	0.08 µM (≈ 0.0396 µg/mL)
O=C(O)c1c(=O)c2cc(F)c(N3CCC(N4CCCCC4)CC3)cc2n2c1sc1ccccc12	0.19 µM (≈ 0.0911 µg/mL)
COc1c(N2CCNC(C)C2)c(F)cc2c(=O)c(C(=O)O)cn(C3CC3)c12 (centres undefined) [GATIFLOXACIN]	8.34 µM (≈ 3.13 µg/mL)
O=C(O)c1c(=O)c2cc(F)c(N3CCSCC3)cc2n2c1sc1ccccc12	7.55 µM (≈ 3.13 µg/mL)
O=C(O)c1c(=O)c2cc(F)c(N3CCN(Cc4ccc5c(c4)OCO5)CC3)cc2n2c1sc1ccccc12	5.89 µM (≈ 3.13 µg/mL)
COc1cc2c(cc1OC)CN(c1cc3c(cc1F)c(=O)c(C(=O)O)c1sc4ccccc4n13)CC2	3.09 µM (≈ 1.56 µg/mL)
CCN(CC)C(=O)C1CCCN(c2cc3c(cc2[N+](=O)[O-])c(=O)c(C(=O)O)c2sc4ccccc4n23)C1 (centres undefined)	0.75 µM (≈ 0.392 µg/mL)
COc1cc2c(cc1OC)CN(c1cc3c(cc1[N+](=O)[O-])c(=O)c(C(=O)O)c1sc4ccccc4n13)CC2	2.93 µM (≈ 1.56 µg/mL)
O=C(O)c1c(=O)c2cc(F)c(N3CCC(n4c(=O)[nH]c5cc(Cl)ccc54)CC3)cc2n2c1sc1ccccc12	5.56 µM (≈ 3.13 µg/mL)
O=C(O)c1cn2c(n1)CN(c1cc3c(cc1[N+](=O)[O-])c(=O)c(C(=O)O)c1sc4ccccc4n13)CC2	0.77 µM (≈ 0.389 µg/mL)
O=C(O)c1c(=O)c2cc([N+](=O)[O-])c(N3CCC(O)(c4ccc(Cl)cc4)CC3)cc2n2c1sc1ccccc12	2.84 µM (≈ 1.56 µg/mL)
O=C(O)c1c(=O)c2cc(F)c(N3CCC4(CC3)OCCO4)cc2n2c1sc1ccccc12	0.86 µM (≈ 0.391 µg/mL)
CC(C)(C)OC(=O)NC1C2CN(c3cc4c(cc3F)c(=O)c(C(=O)O)c3sc5ccccc5n34)CC21 (centres undefined)	0.18 µM (≈ 0.0917 µg/mL)
O=C(O)c1c(=O)c2cc(F)c(N3CCN(C(c4ccccc4)c4ccc(Cl)cc4)CC3)cc2n2c1sc1ccccc12 (centres undefined)	0.65 µM (≈ 0.389 µg/mL)
CC(C)(C)NC(=O)C1c2ccccc2CCN1c1cc2c(cc1[N+](=O)[O-])c(=O)c(C(=O)O)c1sc3ccccc3n12 (centres undefined)	5.49 µM (≈ 3.13 µg/mL)
O=C(O)c1c(=O)c2cc([N+](=O)[O-])c(N3CCC(N4CCCCC4)CC3)cc2n2c1sc1ccccc12	1.54 µM (≈ 0.78 µg/mL)
O=C(O)c1cn2c(n1)CN(c1cc3c(cc1F)c(=O)c(C(=O)O)c1sc4ccccc4n13)CC2	0.39 µM (≈ 0.187 µg/mL)
Cc1onc(-c2c(F)cccc2F)c1C(=O)N1CCN(c2cc3c(cc2F)c(=O)c(C(=O)O)c2sc4ccccc4n23)CC1	5.06 µM (≈ 3.13 µg/mL)
O=C(O)c1c(=O)c2cc(F)c(N3CCN(C(=O)C4COc5ccccc5O4)CC3)cc2n2c1sc1ccccc12 (centres undefined)	5.59 µM (≈ 3.13 µg/mL)
O=C(O)c1c(=O)c2cc(F)c(N3CCC(O)(c4ccc(Cl)cc4)CC3)cc2n2c1sc1ccccc12	0.36 µM (≈ 0.188 µg/mL)
CC(C)(C)OC(=O)NC1C2CN(c3cc4c(cc3[N+](=O)[O-])c(=O)c(C(=O)O)c3sc5ccccc5n34)CC21 (centres undefined)	0.73 µM (≈ 0.392 µg/mL)
CC(C)(C)NC(=O)C1c2ccccc2CCN1c1cc2c(cc1F)c(=O)c(C(=O)O)c1sc3ccccc3n12 (centres undefined)	1.43 µM (≈ 0.777 µg/mL)
